The record followed here is ChEMBL document CHEMBL1152640, “Synthesis and antiproliferative evaluation of 6-arylindeno[1,2-c]quinoline derivatives” (Bioorg Med Chem, 2009).

Broadly, the GI50 is the concentration at which growth is held to half of that of the control. The low end stands for greater sensitivity of the cells, the high end for lower sensitivity of the cells.

Series [1] relates to HepG2. Description: Antiproliferative activity against human HepG2 cells after 72 hrs by XTT assay. The format is functional. The settings on record: HepG2, 72 h. Put shortly:
(§1)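 Cells were grown as monolayers in DMEM with 10% FBS, penicillin, streptomycin and amphotericin at 37 °C and 5% CO2. Plating was 5×10³ cells/well, with treatment for 72 h in 10% FBS medium, a medium change, then another day. XTT (1 mg/mL) plus PMS in serum-free medium was added for 4 h at 37 °C and read at 492 nm. Growth was taken as % of control (mean of n = 3). GI50 was taken from the linear portion of the curve as the 50% absorbance reduction.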
(In general: Formazan colour is commonly taken as a measure of viable cells.)

Series [2] in a line: Antiproliferative activity against human HepG2(2.2.1) cells after 72 hrs by XTT assay. The format is functional. The settings on record: HepG2, 72 h. Put shortly:
as §1

The subject of series [3] is A549. Description: Antiproliferative activity against human A549 cells after 72 hrs by XTT assay. The format is functional. The settings on record: A549, 72 h. A digest of the protocol:
as §1

Series [4] is described as follows: Antiproliferative activity against human H1299 cells after 72 hrs by XTT assay. The format is functional. Particulars: NCI-H1299, 72 h. Put shortly:
as §1

The nature of series [5]: Cytotoxicity against human MRC5 cells after 72 hrs by XTT assay. The format is cell-based. A digest of the protocol:
as §1

Series [6] can be described thus: Antiproliferative activity against human Hep3B cells after 72 hrs by XTT assay. The format is functional, Hep 3B2. Put shortly:
as §1

The subject of series [7] is A549. Description: Cell cycle arrest in human A549 cells assessed as accumulation at subG1 phase at 1.0 uM after 24 hrs by flow cytometry. The format is functional. Put shortly: (§2)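 A549 cells were exposed to DMSO or compound at 0.1, 1.0, 5.0 or 10.0 µM for 24 h. Cells were harvested, rinsed in PBS, fixed in 70% ethanol and stored at −20 °C. Staining used propidium iodide solution with 0.2 mg/mL RNase and 0.1% Triton X-100, at least 30 min at room temperature in the dark. Cell-cycle phases were read by flow cytometry.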
(In general: In flow cytometry, cells or beads pass a laser one at a time.)

Series [8] relates to A549. Kind of series: Cell cycle arrest in human A549 cells assessed as accumulation at S phase at 1.0 uM after 24 hrs by flow cytometry. The format is functional. Put shortly: as §2
The test system of series [9] is A549. Description: Cell cycle arrest in human A549 cells assessed as accumulation at G1 phase at 1.0 uM after 24 hrs by flow cytometry. The format is functional. A digest of the protocol: as §2
Series [10] relates to A549. Description: Cell cycle arrest in human A549 cells assessed as accumulation at subG1 phase at 10.0 uM after 24 hrs by flow cytometry. The format is functional. Put shortly: as §2
The test system of series [11] is A549. Kind of series: Cell cycle arrest in human A549 cells assessed as accumulation at G1 phase at 5.0 uM after 24 hrs by flow cytometry. The format is functional. Put shortly:
as §2

Series [12] relates to A549. Kind of series: Cell cycle arrest in human A549 cells assessed as accumulation at G2/M phase at 10.0 uM after 24 hrs by flow cytometry. The format is functional. A digest of the protocol: as §2
For series [13], the system named is A549. Description: Cell cycle arrest in human A549 cells assessed as accumulation at S phase at 10.0 uM after 24 hrs by flow cytometry. The format is functional. A digest of the protocol:
as §2

Series [14] relates to A549. Description: Cell cycle arrest in human A549 cells assessed as accumulation at G2/M phase at 5.0 uM after 24 hrs by flow cytometry. The format is functional. Put shortly: as §2
The subject of series [15] is A549. Kind of series: Cell cycle arrest in human A549 cells assessed as accumulation at S phase at 5.0 uM after 24 hrs by flow cytometry. The format is functional. Put shortly:
as §2

For series [16], the system named is A549. Kind of series: Cell cycle arrest in human A549 cells assessed as accumulation at G2/M phase at 1.0 uM after 24 hrs by flow cytometry. The format is functional. Put shortly:
as §2

Series [17] has as its system A549. Description: Cell cycle arrest in human A549 cells assessed as accumulation at subG1 phase at 5.0 uM after 24 hrs by flow cytometry. The format is functional. A digest of the protocol: as §2
Series [18] deals with A549. Kind of series: Cell cycle arrest in human A549 cells assessed as accumulation at G1 phase at 10.0 uM after 24 hrs by flow cytometry. The format is functional. Put shortly:
as §2

On to `O=C1c2cc(O)ccc2-c2c(-c3ccc(OCCN4CCCC4)cc3)nc3ccc(F)cc3c21`, for which the GI50 in series [1] is 6.1 µM; in [2] it was 5.69 µM; in series [3], 6.63 µM; in series [4], 5.25 µM; in series [6] it was 6.34 µM. In [5], this molecule registered a GI50 at 72 h of 6.02 µM.

As for `O=C1c2cc(O)ccc2-c2c(-c3ccc(OCCN4CCCC4)cc3)nc3ccccc3c21`, the GI50 turned out to be 4.28 µM in [1]; 6.06 µM in [2]; 4.33 µM in series [3]; 7.05 µM in [4]; 3.4 µM in series [6]. Also, the GI50 at 72 h in [5] turned out to be 3.16 µM.

For the molecule `CN(C)CCCOc1ccc(-c2nc3ccc(F)cc3c3c2-c2ccc(O)cc2C3=O)cc1`, the concentration for 50% growth inhibition (GI50) stood at 5.92 µM in series [1]; 5.62 µM in series [2]; 6.35 µM in series [3]; 6.13 µM in [4]; 6.72 µM in series [6]. In series [5], this molecule had a GI50 at 72 h of 4.75 µM.

For the molecule `O=C1c2cc(O)ccc2-c2c(-c3ccc(OCCN4CCCCC4)cc3)nc3ccc(F)cc3c21`, the GI50 is 4.78 µM in series [1]; 6.03 µM in series [2]; 6 µM in series [3]; 5.32 µM in [4]; 6.61 µM in [6]. Also, the GI50 at 72 h in series [5] turned out to be 5.91 µM.

With `CN(C)CCCOc1ccc(-c2nc3ccccc3c3c2-c2ccc(O)cc2C3=O)cc1`, the GI50 in [1] worked out at 5.59 µM; in series [2], 6.82 µM; in series [3] it was 5.87 µM; in series [4], 6.39 µM; in series [6], 5.34 µM. Halving of growth in series [5] (GI50 at 72 h) required 4.61 µM.

Turning to `CN(C)CCCOc1ccc(-c2nc3ccc(F)cc3c3c2-c2ccc(OCCCN(C)C)cc2C3=O)cc1`, the GI50 in [1] worked out at 0.61 µM; in series [2], 0.59 µM; in series [3], 3.67 µM; in [4], 0.72 µM; in series [6], 0.67 µM. In [5], this molecule showed a GI50 at 72 h of 1.86 µM.

As for `CCc1c2c(nc3ccc(OC(=O)N4CCC(N5CCCCC5)CC4)cc13)-c1cc3c(c(=O)n1C2)COC(=O)[C@]3(O)CC` [IRINOTECAN], the GI50 is 5.94 µM in [1]; more than 10 µM in series [2]; more than 10 µM in series [3]; more than 10 µM in series [4]; 4.73 µM in series [6]. The same molecule registered a GI50 at 72 h in [5] of 77.5 µM.

In the case of `O=C1c2cc(OCCN3CCCCC3)ccc2-c2c(-c3ccc(OCCN4CCCCC4)cc3)nc3ccc(OCCN4CCCCC4)cc3c21`, the GI50 came out at 0.7 µM in series [1]; 6.07 µM in [2]; 0.81 µM in [3]; 6.26 µM in [4]; 5.02 µM in [6]. In [5], this molecule returned a GI50 at 72 h of 4.64 µM.

On to `O=C1c2cc(OCCN3CCCCC3)ccc2-c2c(-c3ccc(OCCN4CCCCC4)cc3)nc3ccccc3c21`, for which the GI50 in series [1] worked out at 4.32 µM; in [2], 6.24 µM; in series [3], 5.68 µM; in series [4] it was 6.38 µM; in [6] it was 1.35 µM. In series [5], this molecule showed a GI50 at 72 h of 4.34 µM.

As to `COc1ccc(-c2nc3ccc(F)cc3c3c2-c2ccc(OC)cc2C3=O)cc1`, the 50% growth inhibitory concentration (GI50) in series [1] was more than 10 µM; in series [2], more than 10 µM; in [3] it was more than 10 µM; in [4], 6.44 µM; in series [6] it was more than 10 µM. For the same molecule, in series [5], the GI50 at 72 h is more than 10 µM.

As for `O=C1c2cc(OCCN3CCCC3)ccc2-c2c(-c3ccc(OCCN4CCCC4)cc3)nc3ccc(OCCN4CCCC4)cc3c21`, the GI50 is 0.62 µM in series [1]; 3.44 µM in series [2]; 0.67 µM in series [3]; 0.37 µM in [4]; 1.73 µM in series [6]. In series [5], this molecule gave a GI50 at 72 h of 0.71 µM.

As for `O=C1c2cc(O)ccc2-c2c(-c3ccc(O)cc3)nc3ccc(O)cc3c21`, the GI50 is 5.51 µM in series [1]; 6.61 µM in series [2]; 4.98 µM in series [3]; 10.4 µM in [4]; 12.2 µM in [6]. In series [5], this molecule showed a GI50 at 72 h of 10.3 µM.

With `O=C1c2cc(O)ccc2-c2c(-c3ccc(OCCN4CCCCC4)cc3)nc3ccccc3c21`, the GI50 in [1] was found to be 4.3 µM; in series [2] it was 6.4 µM; in series [3], 5.06 µM; in series [4], 6.55 µM; in [6], 5.4 µM. Besides, it took 3.1 µM to inhibit growth in [5] by half (GI50 at 72 h).

For `O=C1c2cc(OCCN3CCCCC3)ccc2-c2c(-c3ccc(OCCN4CCCCC4)cc3)nc3ccc(F)cc3c21`, the GI50 turned out to be 2.82 µM in series [1]; 3 µM in series [2]; 6.24 µM in series [3]; 0.79 µM in series [4]; 0.66 µM in [6]. This molecule had a GI50 at 72 h in series [5] of 4.52 µM.

`O=C1c2cc(O)ccc2-c2c(-c3ccc(O)cc3)nc3ccc(F)cc3c21`: the GI50 in series [1] is more than 10 µM; in [2], more than 10 µM; in [3] it was more than 10 µM; in series [4], 5.88 µM; in [6], 9.01 µM. This molecule showed a GI50 at 72 h in series [5] of more than 10 µM.

As to `COc1ccc(-c2nc3ccc(OC)cc3c3c2-c2ccc(OC)cc2C3=O)cc1`, the Activity in [7] is reported as 0.9%; in series [8], 13.2%; in [9], 78.2%; in series [10], 1%; in [11] it was 77.9%; in [12], 8.4%. The Activity in series [13] was found to be 14.7%; in series [14] it was 7.8%; in series [15] it was 14.3%; in series [16], 8.6%; in series [17], 1%; in series [18], 76.9%. Moreover, the GI50 was more than 10 µM in [1]; more than 10 µM in series [2]; more than 10 µM in series [3]; 7.84 µM in series [4]; 12.5 µM in series [6]. This molecule yielded a GI50 at 72 h in series [5] of 10.2 µM.

For `O=C1c2cc(OCCN3CCCC3)ccc2-c2c(-c3ccc(OCCN4CCCC4)cc3)nc3ccccc3c21`, the GI50 in series [1] stood at 4.03 µM; in series [2] it was 6.15 µM; in series [3], 3.75 µM; in series [4], 6.95 µM; in [6] it was 3.46 µM. Moreover, the GI50 at 72 h in series [5] amounted to 5.31 µM.

`CN(C)CCCOc1ccc(-c2nc3ccccc3c3c2-c2ccc(OCCCN(C)C)cc2C3=O)cc1`: the GI50 in [1] came to 4.35 µM; in series [2], 5.39 µM; in series [3] it was 3.07 µM; in [4], 5.35 µM; in [6], 3.05 µM. In series [5], this molecule showed a GI50 at 72 h of 3.68 µM.

As to `O=C1c2cc(O)ccc2-c2c(-c3ccc(O)cc3)nc3ccccc3c21`, the GI50 is 9.12 µM in [1]; more than 10 µM in series [2]; more than 10 µM in series [3]; more than 10 µM in series [4]; more than 10 µM in [6]. The GI50 at 72 h in [5] was more than 10 µM.

Turning to `CC[C@@]1(O)C(=O)OCc2c1cc1n(c2=O)Cc2cc3c(CN(C)C)c(O)ccc3nc2-1` [TOPOTECAN], the GI50 in series [1] was 3.83 µM; in series [2] it was 4.95 µM; in [3], 5.98 µM; in [4] it was more than 10 µM; in series [6], 0.22 µM. Moreover, it took 4.25 µM to inhibit growth in [5] by half (GI50 at 72 h).

Take `COc1ccc(-c2nc3ccccc3c3c2-c2ccc(OC)cc2C3=O)cc1`: the GI50 in series [1], in series [2], in [3], in series [4] and in series [6] was more than 10 µM in each case. Further, the GI50 at 72 h in [5] was more than 10 µM.

On to `O=C1c2cc(OCCN3CCCC3)ccc2-c2c(-c3ccc(OCCN4CCCC4)cc3)nc3ccc(F)cc3c21`, for which the GI50 turned out to be 4.92 µM in series [1]; 6.11 µM in [2]; 6.23 µM in [3]; 4.3 µM in series [4]; 6.24 µM in [6]. Besides, in series [5], the GI50 at 72 h worked out at 5.15 µM.
